The record followed here is paper PMC6331054 (Bioorganic & medicinal chemistry, 2018).

In data set [1] the target is T1, recombinant chicken RALDH2 (Gallus gallus, UniProt O93344).
T1 sequence (O93344 1-518): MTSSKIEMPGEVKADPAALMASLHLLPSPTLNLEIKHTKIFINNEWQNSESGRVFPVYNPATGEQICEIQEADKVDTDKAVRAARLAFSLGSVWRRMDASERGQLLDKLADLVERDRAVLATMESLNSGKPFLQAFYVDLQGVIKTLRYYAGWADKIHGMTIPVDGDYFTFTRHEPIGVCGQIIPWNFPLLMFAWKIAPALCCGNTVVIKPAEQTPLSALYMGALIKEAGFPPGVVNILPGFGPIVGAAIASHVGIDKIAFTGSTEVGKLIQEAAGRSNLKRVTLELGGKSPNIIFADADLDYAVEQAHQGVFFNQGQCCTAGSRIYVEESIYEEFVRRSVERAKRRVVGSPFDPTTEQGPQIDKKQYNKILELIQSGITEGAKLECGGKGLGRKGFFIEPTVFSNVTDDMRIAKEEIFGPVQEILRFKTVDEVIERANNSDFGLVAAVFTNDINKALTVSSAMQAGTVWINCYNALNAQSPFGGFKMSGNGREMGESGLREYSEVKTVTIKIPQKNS
Briefly: Fluorescence-based NADH assay of RALDH activity with retinaldehyde as substrate. The format is biochemical.

Data set [2] addresses T2, recombinant human mitochondrial ALDH2 (hALDH2) (Homo sapiens, UniProt P05091).
T2 sequence (P05091 18-517): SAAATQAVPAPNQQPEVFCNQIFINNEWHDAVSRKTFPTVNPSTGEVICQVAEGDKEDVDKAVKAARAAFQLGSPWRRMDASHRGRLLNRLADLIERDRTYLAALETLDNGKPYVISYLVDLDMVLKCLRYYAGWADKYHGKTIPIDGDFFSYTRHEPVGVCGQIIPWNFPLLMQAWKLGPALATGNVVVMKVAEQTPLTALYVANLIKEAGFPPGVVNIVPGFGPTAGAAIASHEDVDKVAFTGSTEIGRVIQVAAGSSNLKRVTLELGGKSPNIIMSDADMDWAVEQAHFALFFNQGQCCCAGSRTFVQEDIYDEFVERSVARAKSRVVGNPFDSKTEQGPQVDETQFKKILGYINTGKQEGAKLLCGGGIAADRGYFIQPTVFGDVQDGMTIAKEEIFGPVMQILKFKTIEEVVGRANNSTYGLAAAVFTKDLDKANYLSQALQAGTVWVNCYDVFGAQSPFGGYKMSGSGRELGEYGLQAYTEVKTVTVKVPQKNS
The format is biochemical. The following applies: read-out: KI (Morrison); Morrison equation; ALDH2 4.43 μM. In a few lines:
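Cobalt-purified recombinant hALDH2 (4.5 μM in Hepes pH 8.5/KCl/EDTA dialysis buffer plus 1 mM TCEP) in 20 mM Hepes pH 8.3, 150 mM KCl, 1 mM EDTA, 2 mM DTT, 5 mM propionaldehyde, 25°C. Pre-incubation 20 min–1 hr with test compound (1–100 μM final) or DMSO; NAD+ (5 mM final) started reaction; NADH at 340 nm for 5 min. KI by Morrison equation; triplicates, 3–5 experiments.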

The target in data set [3] is T3, RALDH2 activity in chick choroid cytosol fractions (Gallus gallus, UniProt O93344).
T3 sequence (O93344 1-518): T1 sequence (O93344 1-518)
Type of data set: biochemical. In a few lines: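 Choroidal cytosol from control and 4-day recovering chick eyes was pre-incubated 20 min at 37°C with test compound (0–6 μM) or DMSO. Reaction was started with NAD+ (4 mM) and all-trans-retinaldehyde (25 μM), run 30 min at 37°C under dim red light, stopped with ice and methanol. ATRA was quantified by HPLC.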

Data set [4] deals with T4, RALDH2 activity (ATRA synthesis) in living intact chick choroids (Gallus gallus, UniProt O93344).
T4 sequence (O93344 1-518): T1 sequence (O93344 1-518)
Briefly: RALDH2 activity after incubation of living, intact choroids in organ culture. Type of data set: cell-based. The note with it: organ culture 24 hrs. The procedure, abridged:
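Choroids from 4-day recovering or contralateral control eyes of male White Leghorn chicks (8 mm posterior punch) were cultured one per well in N2 medium with test compound (methods: 0.01–5 μM; legend: 0.01–10 μM) or DMSO for 24 hrs at 37°C, 5% CO2. Cytosol (100,000g, 1 hr) was incubated with NAD+ and 25 μM all-trans-retinaldehyde for 30 min at 37°C, with methanol stop and HPLC quantification of ATRA.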

The nature of data set [5]: Stability of DAR on storage and under assay conditions. The format is physicochemical.

For orientation: Ki means a dissociation constant, usually derived from enzyme kinetics or from competition with a known ligand. The IC50 is the concentration needed to halve the response being measured. For the compound `CC1=C(/C=C/C(C)=C/C=C/C(C)=C/C(=O)C(Cl)Cl)C(C)(C)CCC1` [DAR, (3E,5E,7E,9E)-1,1-dichloro-4,8-dimethyl-10-(2,6,6-trimethylcyclohex-1-en-1-yl)deca-3,5,7,9-tetraen-2-one], in data set [1] (250 nM DAR + 250 μM RAL), the “Protection of RALDH2 activity by all-trans-retinaldehyde in the pre-incubation” value was “No protection”. Moreover, in data set [1] (DAR 150 nM, RALDH2 46 – 91 nM), the “RALDH2 activity at enzyme concentrations below the DAR concentration” value is recorded as “completely inhibited”. Moreover, the Ki in data set [2] was over 100000 nM. The same compound returned an IC50 in data set [3] of 20.7 nM. The “inhibition of RALDH2 activity in control choroid lysates” value in data set [3] (0.10 – 6 μM DAR, 20 min pre-incubation at 37°C, control eyes, vs vehicle) was 92 – 99%. Besides, the “effect on ATRA synthesis in living, intact choroids from control eyes” value in data set [4] was “no significant effect”. The light stability entry in data set [5] (ambient light) is on record as “prone to photoisomerization”. Also, the “stability under assay conditions” value in data set [5] (dark, 25°C and 37°C) was “at least three days”. For the same compound, the storage stability result in data set [5] (stored in the dark and at −80°) is given as “at least three months”.

`O=C(NCCCCCCCCNC(=O)C(Cl)Cl)C(Cl)Cl` [WIN 18446, reference compound]: in data set [4], the “effect on ATRA synthesis in living, intact choroids from control eyes” value is listed as “no significant effect”.
